An excerpt weighted towards active compounds, which were near 3.9% of everything screened.
HSP90 inh – HSP90 refolding inhibition in rabbit reticulocyte lysate; luciferase refolding luminescence, 3 h; hit rate 0.91% among 290,000; inhibition, % at 5.6 µM;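 active = inhibition above the screen-wide mean plus 3 SD, computed separately per campaign, cut at about 16% in these data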;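 also: inhibitors lower the luminescence because luciferase stays unfolded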
HCV NS3 hel inh – blocks Hepatitis C virus NS3 helicase unwinding; hit rate 0.56% among 290,000; inhibition, % at 10.9 µM; AID 1800; NS3 helicase DNA unwinding, Cy5 molecular beacon fluorescence;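 active = inhibition above the mean of all tested compounds plus 3 SD, set per campaign, cut at about 35% in these data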
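assay system = NS3 helicase fragment of HCV | buffer or medium = MOPS pH 6.5, MgCl2, DTT, Tween20, BSA | timing = 60 min unwinding reaction at 25 °C after ATP addition | signal = Cy5 beacon fluorescence read at start and 1 h | read-out basis = % inhibition of unwinding | control set = low DMSO, high thioflavine S at 110 µM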
DNA FID counter – fluorescent intercalator displacement, NS3 helicase counter-screen | AID 1845 | hit rate 0.17% among 290,000 | inhibition, % at 7.9 µM | DNA fluorescent intercalator displacement, fluorescence; in the data active = inhibition above about 37%;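 also: higher means more ethidium bromide displaced from hairpin DNA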
HSF1 inh – HSF1 inhibition; activity change, negative = inhibition, % at 7.5 µM (by protocol); NIH3T3-HGL HSE-luciferase, MG132-induced, luminescence 8 h; hits give low values; AID 2098; hit rate 0.77% among 300,000;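 active = more than half of replicate wells show activity change below -50%, luminescence cut by over half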;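 also: luciferase reports HSF-1 transcriptional activity via heat shock element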
HCV core dimer – blocks dimerization of HCV core protein | TR-FRET GST/Flag-core106 dimerization, 1536-well | inhibition, % at 5 µM | hit rate 0.33% among 300,000;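 active = inhibition above the mean of all tested compounds plus 3 SD, set per screening campaign, cut at about 45% in these data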
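assay system = GST-tagged and Flag-tagged HCV core protein residues 1-106 | controls = unlabelled core106 and no-GST-core106 wells | incubation = compound-protein-antibody incubation 4 h at 22.5 °C | probe or stimulus = Eu donor and XL665 acceptor anti-tag antibodies | read-out = % inhibition based on acceptor/donor emission ratio | signal = TR-FRET 671 and 617 nm emission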
HSF1 activator – increases HSF-1 driven luciferase reporter signal | hit rate 1.7% among 300,000 | activation, % at 9 µM | NIH3T3-HGL HSF-1 luciferase reporter, MG132, 8 h; 100% = twice DMSO control signal;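 active = mean replicate activation of at least 50% with a set share of replicates each reaching 50%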
Large screens that a line does not name were inactive.

CC(Sc1nnc(C2CC2)n1N)C(=O)NC1CCCCC1C (stereo unspecified)	none
CCN(CC)CCNc1ccnc2cc(Cl)ccc12	DNA FID counter 48
Cc1ccc(NC(=S)Nc2cccc3ccccc23)cc1	HSF1 inh -79.9
Cc1ccccc1N=Nc1c(C)[nH]n(C(N)=S)c1=O	none
Cc1sc(NC(=O)c2ccc(F)cc2)c(CN2CCCCCC2)c1C	HSF1 activator 56
Cc1cc(C=C2C(=O)CCCC2=O)c(C)n1-c1ccccc1	HCV core dimer 55.1
COC(=O)c1ccc(-n2nc(C(F)(F)F)c3c2-c2ccoc2CC3)cc1	none
Cc1[nH]nc2c1C(c1cc(Br)cs1)C(C#N)=C(N)O2 (stereo unspecified)	HSF1 activator 69.6
CC1CCN(C(=O)c2ccc(-c3ccccc3Cl)o2)CC1	HSF1 activator 56.2 (no result: HSP90 inh, HCV NS3 hel inh, DNA FID counter)
Cn1c(C(F)(F)F)nc2c(=O)oc3ccccc3c21	none
O=C(Nc1ccc(N2CCCC2)cc1)c1cccc(-c2cc3ccccc3oc2=O)c1	none
COc1ccc(-c2nnc(-c3cccs3)o2)cc1OC	HSF1 activator 59.7
COc1ccc(C(=O)NCCn2cc(SCC(=O)Nc3cc(C)on3)c3ccccc32)cc1OC	none
COc1ccccc1N1CCN(C(c2ccc(N(C)C)cc2)c2nnnn2CCc2ccccc2)CC1 (stereo unspecified)	HSF1 inh -72
O=C(NCc1ccncc1)c1ccc(Cl)c(S(=O)(=O)N2CCOCC2)c1	HSF1 inh -76
O=C(CC(=O)c1ccccc1O)c1ccc(F)cc1	HSF1 activator 75.2
O=C1CCCN1CCCNC(=S)Nc1ccc(Cl)cc1Cl	none
Cc1[nH]c2ccccc2c1C(C[N+](=O)[O-])c1ccco1 (stereo unspecified)	none
COc1ccc(OC)c(/C=c2\sc3nc(-c4cccs4)nn3c2=O)c1	none
N#CCC(=O)Nc1ccc(C(=O)OCC(=O)Nc2ccccc2Sc2ccccc2)cc1	HSF1 activator 63
O=C(/C=C/c1ccc(Br)cc1)NC1CCCCCC1	HCV core dimer 102
CC(C)c1ccc(NC2CCCN(C(=O)CC3CCCC3)C2)cc1 (stereo unspecified)	none
Clc1ccccc1N1CCN(c2ncnc3nc[nH]c23)CC1	HSP90 inh 58
Cc1cc(=O)[nH]c(N/N=C/c2ccc(O)c(O)c2)n1	HSF1 activator 61
CCOC(=O)c1nn(-c2ccccc2C)c2nc(-c3ccc(C)cc3)c(C#N)c(=O)n12	none
CS(=O)(=O)c1ccc2nc(NC(=O)Nc3cccc(Cl)c3)sc2c1	HSF1 activator 98.6
COc1ccc(S(=O)(=O)Nc2ccncc2)c(C)c1C	HSF1 activator 59.9
Cc1cc(S(N)(=O)=O)c(N)c(S(N)(=O)=O)c1	none
O=C(c1ccco1)N1CCN(c2ccc([N+](=O)[O-])cc2Cl)CC1	none
CSCCC(NS(=O)(=O)c1cccc(C(F)(F)F)c1)C(=O)N(C)CCOc1ccc(Cl)cc1 (stereo unspecified)	HSF1 activator 65.0 (no result: HSP90 inh, HCV NS3 hel inh, DNA FID counter)
O=c1c2ccccc2nnn1CSc1ccc2c(c1)OCCO2	HSF1 activator 76.3
CCOc1ccc(-c2nc(CSCC(=O)NC3CC3)c(C)o2)cc1	HSF1 inh -84
O=C(O)CSc1cccc[n+]1[O-]	none
Cc1sc2nc(C)n(/N=C/c3ccc(O)cc3O)c(=O)c2c1C	HSF1 activator 63.4
O=C(Nc1ccc(Br)cc1)Nc1ccccc1Cl	HSF1 activator 58.3
O=C(O)CNC(=O)c1ccc(Oc2c(F)c(F)c(Oc3ccc(C(=O)NCC(=O)O)cc3)c(F)c2F)cc1	none
O=C(Nc1ccc(Cl)c(Cl)c1)Nc1ccccc1C(=O)O	HSP90 inh 18.4, HSF1 activator 67.8
COc1cccc2sc(N(C)c3ccccc3)nc12	HSF1 activator 64
CC(C)NC(=O)CC(=O)N/N=C/c1ccc(Br)cc1	none
Cc1cccnc1NC(=O)c1cc2c(=O)oc3ccccc3c2s1	none
COCCN(C(=O)c1ccc(-c2ccc(Cl)cc2)o1)c1c(N)n(Cc2ccccc2)c(=O)[nH]c1=O	none (no result: HSP90 inh, HCV NS3 hel inh, DNA FID counter)
NC(N)=NS(=O)(=O)c1ccc(NC(=S)NC(=O)c2ccc(Br)cc2)cc1	HSF1 activator 114.0
O=C(CSc1n[nH]c(=O)[nH]c1=O)NC1CCCCC1	HSP90 inh 17
Cc1ccc(C(=O)NCCn2cc(SCC(=O)Nc3nnc(C)s3)c3ccccc32)cc1	HSP90 inh 50
Cc1cccc(N(C(=O)c2snc(C(N)=O)c2N)C(C(=O)NC2CCCC2)c2ccco2)c1 (stereo unspecified)	none (no result: HCV core dimer)
COc1ccc(S(=O)(=O)CCc2nnc(NC(=O)c3ccc(F)cc3)s2)cc1	none
O=C(CCN1C(=O)S/C(=C\c2cccs2)C1=O)NC1=NCCS1	none
c1coc(-c2ccnc3nc(-n4cccc4)nn23)c1	HCV core dimer 56
O=C(NC(=S)N1CCN(c2ccc([N+](=O)[O-])cc2Cl)CC1)c1ccco1	HSF1 activator 55
O=C(c1ccco1)N1CCCN(C(=O)c2ccco2)CC1	none
Cc1ccc(OCC(=O)NCCCNC(=O)c2ccccn2)cc1	none
CCCCC(=O)/C=C/n1c(=S)oc2ccccc21	HSF1 activator 216.9
c1ccc(COc2ccccc2CNC2CCCC2)cc1	HSF1 activator 58
O=C(CSc1ncnc2c1nnn2Cc1ccccc1)NC1CCCC1	HSF1 activator 57.8
C/C(CCC(=O)O)=N/Nc1ccc([N+](=O)[O-])cc1[N+](=O)[O-]	none
Cc1ccc(NC(=O)Nc2c(C)n(C)n(-c3ccccc3)c2=O)cc1	none
Nc1ccc(OC(=O)Nc2ccc(O)cc2)cc1	none
COc1ccc(C2CC(c3ccccc3)=NN2c2ccc(S(N)(=O)=O)cc2)cc1OC (stereo unspecified)	none
Cc1ccc2c(CN3CC(C)CC(C)C3)cc(=O)oc2c1C (stereo unspecified)	none
CC(OC(=O)c1cc(=O)[nH]c2ccccc12)C(=O)NC1CCCCC1C (stereo unspecified)	none (no result: HSP90 inh, HCV NS3 hel inh, DNA FID counter)
CCOC(=O)c1c(NC(=O)CSc2ncnc3ccccc23)sc(C(C)=O)c1C	HSF1 activator 78
O=C1c2cc([N+](=O)[O-])cc3cc([N+](=O)[O-])cc(c23)C(=O)N1c1ccccn1	HSF1 activator 124
COc1ccc2oc(=O)cc(CN3CCN(Cc4ccc(OC)c(OC)c4OC)CC3)c2c1	none (no result: HCV core dimer)
CCCCn1c(N)nc2ccccc21	HSF1 inh -71
CS(=O)(=O)c1ccc2nc(NC(=O)CCS(=O)(=O)c3ccccc3)sc2c1	none
Nc1ccc2nc(-c3ccccc3)[nH]c2c1	none
